The source of these data is ChEMBL document CHEMBL2434876, “Design, synthesis and biological evaluation of 2-substituted quinolines as potential antileishmanial agents” (Eur J Med Chem, 2013).

Data set [1] is described as follows: Drug metabolism in human liver microsomes at 1 uM after 30 mins by LC-MS/MS analysis. The class given is ADME, Microsome. Conditions: read-out: Drug metabolism. The essentials:
(§1)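 Liver microsomes (1 mg/mL protein) in sodium phosphate buffer pH 7.4 with 5 mM NADPH, preincubated 10 min at 37°C. Test compound taken from a 200 µM acetonitrile:DMSO (96:4) stock. Samples analysed by LC/MS/MS as analyte/internal standard peak-area ratio. Percent metabolized at 30 min relative to 0 min; NADPH-free controls run in parallel.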
(In general: Liver microsomes are a subcellular fraction often used to study metabolism.)

Data set [2] is described as follows: Drug metabolism in mouse liver microsomes at 1 uM after 30 mins by LC-MS/MS analysis. The class given is ADME, Microsome. Conditions: read-out: Drug metabolism. Summed up: as §1
Data set [3] can be described thus: Selectivity index, ratio of CC50 for African green monkey Vero cells to IC50 for Leishmania donovani MHOM/IN/80/Dd8 amastigotes. The class given is functional. The essentials:
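Selectivity index is Vero CC50 divided by IC50 against intracellular L. donovani amastigotes in J774A.1 cells, each measured over 72 h.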

Data set [4] is described as follows: Cytotoxicity against African green monkey Vero cells after 72 hrs by MTT assay. Conditions: chlorocebus sabaeus. The class given is cell-based. Summed up: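 Exponentially growing Vero cells (1 x 10^5/well) exposed 72 h at 37°C, 5% CO2, to 7-point threefold dilutions from 400 µM (DMSO stocks diluted in medium), with DMSO vehicle controls. MTT added for 2 h, formazan dissolved in DMSO, absorbance read at 544 nm. CC50 is the concentration halving viability versus medium-only cells; mean of two independent experiments.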

In data set [5] the test system is Leishmania donovani. As to the kind of experiment: Antileishmanial activity against Leishmania donovani MHOM/IN/80/Dd8 amastigotes infected in mouse J774A1 cells assessed as parasite growth inhibition after 72 hrs by luciferase reporter gene assay. Conditions: MHOM/IN/80/Dd8, J774.A1, 72 h. The class given is functional, organism-based. The essentials: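 J774A.1 macrophages (4 x 10^3/well) in RPMI-1640 with 10% FCS for 24 h, then infected with stationary-phase luciferase-expressing promastigotes (4 x 10^4/well). Non-internalized parasites washed off after 24 h. Compounds given as 7-point serial dilution from 100 µM for 72 h at 37°C. Steady-Glo luminescence read; IC50 from four-parameter Hill fit, mean of two independent experiments.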
On the technique in general: In a reporter assay the amount or activity of a reporter protein is the signal.

Data set [6] in a line: Drug metabolism in hamster liver microsomes at 1 uM after 30 mins by LC-MS/MS analysis. The class given is ADME, Microsome. Conditions: cricetinae, read-out: Drug metabolism. The essentials: as §1
Data set [7] has as its system Leishmania donovani. As to the kind of experiment: Antileishmanial activity against Leishmania donovani MHOM/IN/80/Dd8 amastigotes infected in golden hamster assessed as parasite growth inhibition at 50 mg/kg, po bid for 5 days measured on day 7 by Giemsa staining assay. The class given is functional. Summed up:
(§2)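 Inbred golden hamsters, 40-45 g, infected intracardially with 1 x 10^7 L. donovani amastigotes. Animals with +1 spleen biopsy grade (5-15 amastigotes/100 nuclei) were randomized, 5-6 per group. Dosing in distilled water/PBS began 48 h after biopsy and ran 5 consecutive days. Post-treatment spleen biopsy on day 7, Giemsa count; percent inhibition corrected for initial count and untreated-control increase.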

Data set [8] concerns Leishmania donovani. The experiment in a line: Antileishmanial activity against Leishmania donovani MHOM/IN/80/Dd8 amastigotes infected in golden hamster assessed as parasite growth inhibition at 30 mg/kg, po qd for 5 days measured on day 7 by Giemsa staining assay. The class given is functional. Conditions: read-out: GI. Summed up:
as §2

A short description of data set [9]: Solubility of the compound. The class given is physicochemical.
Data set [10] concerns Leishmania donovani. As to the kind of experiment: Antileishmanial activity against Leishmania donovani MHOM/IN/80/Dd8 amastigotes infected in golden hamster assessed as parasite growth inhibition at 50 mg/kg, ip qd for 5 days measured on day 7 by Giemsa staining assay. The class given is functional. Summed up: as §2

In general, CC50 refers to the concentration at which the toxic effect on the cells reaches its halfway point. As a reminder, the IC50 is the midpoint of a concentration-inhibition curve. In general, solubility refers to the concentration that dissolves in the medium under given conditions.

SMILES strings stand for the structures. The source made the active and inactive calls. No cut-off for these calls is given here.

For `OC/C=C/c1ccc2cc(Cl)ccc2n1`, the figures for the metabolised at 0.5 h, 1 µM in [1] and in data set [2] were 87% and 100%, respectively. The “Ratio CC50/IC50” value in data set [3] came out at 33.59. Further, the midpoint of cytotoxicity in data set [4], the CC50 at 72 h, lay at 28.9 µM. Further, in data set [5], the IC50 stood at 0.86 µM.
In the case of `CN(C)c1cc(/C=C/CO)nc2cc(F)c(Cl)cc12`, the “Ratio CC50/IC50” value in data set [3] was 1.8. In [4], this compound yielded a CC50 at 72 h of 41.6 µM. In data set [5], the half-maximal inhibitory concentration (IC50) was found to be 23 µM.
In the case of `OC/C=C/c1cc(N2CCCCC2)c2cc(Cl)c(F)cc2n1`, the metabolised at 0.5 h, 1 µM in data set [6] amounted to 100%; in [1] it was 39%; in data set [2] it was 81%. For the same compound, the “Ratio CC50/IC50” value in data set [3] was 7.86. The compound also displayed a CC50 at 72 h in data set [4] of 22.3 µM. Moreover, the IC50 in [5] was determined as 2.84 µM.
As for `COc1ccc(-c2cc(/C=C/CO)nc3cc(F)c(Cl)cc23)cc1`, the “growth inhibition (GI)” value in [7] was “inactive”. In addition, the metabolised at 0.5 h, 1 µM worked out at 23% in data set [6], 14% in [1] and 30% in data set [2]. For the same compound, in data set [3], the “Ratio CC50/IC50” value is 22.26. Besides, half-maximal cytotoxicity in data set [4] (CC50 at 72 h) was put at 26.8 µM. Moreover, the IC50 in data set [5] amounted to 1.2 µM.
Regarding `COc1ccc(-c2cc(/C=C/CO)nc3ccc(Cl)cc23)cc1`, the metabolised at 0.5 h, 1 µM turned out to be 8% in data set [1] and 34% in data set [2]. Also, the “Ratio CC50/IC50” value in data set [3] was 168.72. This compound gave a CC50 at 72 h in data set [4] of 37.1 µM. The IC50 in data set [5] is 0.22 µM.
Turning to `OC/C=C/c1cc(N2CCOCC2)c2cc(Cl)ccc2n1`, the results for the metabolised at 0.5 h, 1 µM in data set [6], in [1] and in data set [2] were 88%, 43% and 56%, respectively. The “Ratio CC50/IC50” value in data set [3] was determined as 10.65. The midpoint of cytotoxicity in data set [4], the CC50 at 72 h, lay at 46.9 µM. Also, the IC50 in [5] was found to be 4.4 µM.
On to `COc1ccc2nc(/C=C/CO)ccc2c1`, for which the “Ratio CC50/IC50” value in [3] was determined as 1.42. In [4], this compound returned a CC50 at 72 h of 45.9 µM. Further, the IC50 in [5] came to 32.4 µM.
For `CCCCCCCCCCCCCCCCOP(=O)([O-])OCC[N+](C)(C)C` [MILTEFOSINE], the inhibition in vivo at 30 mg/kg in [8] was found to be 96.5%. For the same compound, in data set [3], the “Ratio CC50/IC50” value is on record as 6.27. Moreover, in data set [4], the CC50 at 72 h was determined as 52.7 µM.
In the case of `OC/C=C/c1cc(N2CCOCC2)c2cc(Cl)c(F)cc2n1`, the inhibition in vivo at 50 mg/kg in data set [7] (read-out: GI) amounted to 84.3%.
Take `N#C/C=C/c1ccc2ccccc2n1`: the metabolised at 0.5 h, 1 µM in data set [1] and in [2] was 100% throughout. The “Ratio CC50/IC50” value in data set [3] is recorded as 5.41. In data set [4], the midpoint of cytotoxicity, the CC50 at 72 h, lay at 155 µM. The IC50 in data set [5] worked out at 28.6 µM.
As for `OCC#Cc1ccc2ccccc2n1`, the metabolised at 0.5 h, 1 µM in [1] stood at 22%; in data set [2], 99%. For the same compound, the “Ratio CC50/IC50” value in [3] was determined as 2.45. For the same compound, the CC50 at 72 h in data set [4] stood at 26.2 µM. In addition, the IC50 in data set [5] came out at 10.7 µM.
Turning to `CN1CCN(c2cc(/C=C/CO)nc3cc(F)c(Cl)cc23)CC1`, the metabolised at 0.5 h, 1 µM in [6] amounted to 89%; in [1] it was 27%; in data set [2], 27%. The “Ratio CC50/IC50” value in data set [3] was determined as 7.58. In [4], this compound yielded a CC50 at 72 h of 44.6 µM. The IC50 in data set [5] came to 5.88 µM.
Take `FC/C=C/c1ccc2ccccc2n1`: the metabolised at 0.5 h, 1 µM in data set [1] and in data set [2] was 100% throughout. This compound also returned a solubility in data set [9] greater than 1000 µg/mL. For the same compound, the “Ratio CC50/IC50” value in data set [3] turned out to be 5.77. In data set [4], this compound yielded a CC50 at 72 h of 38.6 µM. Also, in data set [5], the IC50 came to 6.68 µM.
Take `OC/C=C/c1ccc2ccccc2n1`: the “growth inhibition (GI)” value in data set [10] was “inactive”. The figures for the metabolised at 0.5 h, 1 µM in [1] and in data set [2] were 96% and 100%, respectively. Besides, the “Ratio CC50/IC50” value in [3] came out at 3.17. Also, the CC50 at 72 h in data set [4] worked out at 31.9 µM. The IC50 in data set [5] is 10 µM.
With `OC/C=C/c1cc(-c2cccc(F)c2)c2cc(Cl)c(F)cc2n1`, the metabolised at 0.5 h, 1 µM in [6] came to 59%; in [1], 25%; in [2], 40%. Moreover, the “Ratio CC50/IC50” value in [3] is given as 12.08. The CC50 at 72 h in [4] stood at 21.6 µM. Besides, the IC50 in data set [5] amounted to 1.79 µM.
As for `COc1cc2nc(/C=C/CO)cc(N3CCOCC3)c2cc1Cl`, the metabolised at 0.5 h, 1 µM in data set [6] was found to be 86%; in [1] it was 31%; in [2], 44%. Further, the “Ratio CC50/IC50” value in data set [3] amounted to 13.92. The CC50 at 72 h in [4] turned out to be 51.8 µM. Also, in data set [5], the IC50 stood at 3.72 µM.
Regarding `CCCc1ccc2ccccc2n1`, the metabolised at 0.5 h, 1 µM in data set [1] worked out at 98%; in [2], 100%. Also, the “Ratio CC50/IC50” value in data set [3] was less than 1.25. Moreover, the CC50 at 72 h in data set [4] came out at 126 µM. In addition, the IC50 in [5] was greater than 100 µM.
With `O=C(O)/C=C/c1ccc2ccccc2n1`, the “Ratio CC50/IC50” value in data set [3] is on record as greater than 7.96. Moreover, the CC50 at 72 h in data set [4] was greater than 400 µM. Also, in data set [5], the IC50 was 50.2 µM.
Consider `OC/C=C/c1ccc2cc(F)ccc2n1`, for which the metabolised at 0.5 h, 1 µM in data set [1] was determined as 76%; in data set [2], 100%. For the same compound, the “Ratio CC50/IC50” value in [3] amounted to 2.86. Also, the CC50 at 72 h in data set [4] was 51.2 µM. For the same compound, the IC50 in data set [5] worked out at 17.9 µM.
The corresponding values for `OC/C=C/c1cc(-c2ccc(F)cc2)c2cc(Cl)ccc2n1` are 25%, 83%, 20.71, 32.5 µM and 1.57 µM.
The corresponding values for `OC/C=C/c1ccc2cc(Cl)c(F)cc2n1` are 50%, 60%, 5.54, 79.6 µM and 14.3 µM.
`OC/C=C/c1ccc2c(F)c(Cl)ccc2n1`: the “Ratio CC50/IC50” value in [3] came out at 4.76. This compound also yielded a CC50 at 72 h in [4] of 19.5 µM. Moreover, in data set [5], the IC50 came to 4.1 µM.
Turning to `NC(=O)/C=C/c1ccc2ccccc2n1`, the metabolised at 0.5 h, 1 µM in data set [1] came out at 44%; in data set [2], 97%. In addition, in data set [3], the “Ratio CC50/IC50” value was 3.74. The CC50 at 72 h in [4] was determined as 76.3 µM. Moreover, the IC50 in [5] was found to be 20.4 µM.
As to `OC/C=C/c1cc(-c2ccc(F)cc2)c2cc(Cl)c(F)cc2n1`, the metabolised at 0.5 h, 1 µM in data set [6] worked out at 53%; in data set [1], 25%; in data set [2] it was 51%. The compound further showed a CC50 at 72 h in [4] of 24.6 µM. The IC50 in data set [5] is 1.43 µM.
`OC/C=C/c1cc(Oc2ccc(F)cc2)c2cc(Cl)ccc2n1`: the results for the metabolised at 0.5 h, 1 µM in [6], in [1] and in [2] were 94%, 27% and 33%, respectively. Also, in data set [3], the “Ratio CC50/IC50” value came out at 18.07. This compound showed a CC50 at 72 h in data set [4] of 35.4 µM. In data set [5], the IC50 was determined as 1.96 µM.
Turning to `CC1CN(c2cc(/C=C/CO)nc3cc(F)c(Cl)cc23)CC(C)O1` (configuration not stated), the metabolised at 0.5 h, 1 µM in data set [6] was 99%; in [1], 17%; in data set [2], 50%. The “Ratio CC50/IC50” value in data set [3] is on record as 8.97. This compound also had a CC50 at 72 h in data set [4] of 41.3 µM. In addition, in [5], the IC50 is 4.75 µM.
